What is called inhibition is the change of the read-out against control, counted positive when it falls. Lower therefore signals a response near the control.

Where a SMILES comes first, the peptide text is derived from it. The star is where a group is joined. pNA = O=[N+]([O-])c1ccc(N*)cc1; Boc = CC(C)(C)OC(=O)*; Bn = c1ccc(C*)cc1

These results are taken from ChEMBL document CHEMBL1133723, “Developing a dynamic pharmacophore model for HIV-1 integrase” (J Med Chem, 2000).

The target of assay [1] is Human immunodeficiency virus type 1 integrase (Human immunodeficiency virus 1) (UniProt Q7ZJM1). As to the kind of experiment: Inhibitory activity against HIV-1 integrase at 200 uM. A digest of the protocol:
(§1)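 Integration reaction with HIV-1 integrase, run as in an earlier published method except for the detection step. The integration product was detected with digoxygenin-labelled oligonucleotides and an anti-digoxygenin antibody conjugated to horseradish peroxidase. Compounds were tested at 1 mM, 200 µM and 25 µM.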

The target is the same in assay [2]. As to the kind of experiment: Inhibitory activity against HIV-1 integrase at 1 mM. The method, boiled down: as §1
Assay [3] has the same target. Description: Inhibitory activity against HIV-1 integrase at 25 uM. The method, boiled down:
as §1

Assay [4] shares this target. The conditions noted are these: at 200 µM.
For assay [5] the target is unchanged. The conditions noted are these: at 1 mM.
Assay [6] has the same target. As to the kind of experiment: Inhibition against HIV-1 integrase at 25 uM. A digest of the protocol: as §1

Turning to `N=C(NCCCCCCNC(=N)NC(=N)Nc1ccc(Cl)cc1)NC(=N)Nc1ccc(Cl)cc1`, the inhibition in assay [1] is less than 50%; in assay [2], greater than 50%; in assay [3], less than 50%.

As for `Nc1nc(=O)c2c([nH]1)NCC(CNc1ccc(C(=O)N[C@@H](CCC(=O)O)C(=O)O)cc1)=N2`, the inhibition in assay [1] was greater than 50%; in assay [2] it was greater than 50%; in assay [3] it was less than 50%.

Consider `O=C(O[C@@H]1Cc2c(O)cc(O)cc2O[C@@H]1c1cc(O)c(O)c(O)c1)c1cc(O)c(O)c(O)c1`, for which the inhibition in assay [4], in assay [5] and in assay [6] was greater than 50% each time.

Turning to `NNC(=O)C(O)C(O)C(O)C(O)CO` (stereo unspecified), the inhibition in assay [4] was less than 50%; in assay [5] it was greater than 50%; in assay [6] it was less than 50%.

For `CCCCCCCCCCCCC/C=C/C(O)C(N)CO[C@@H]1O[C@H](CO)[C@H](O)[C@H](O)[C@H]1O` (stereo partly specified), the inhibition in assay [4] is less than 50%; in assay [5], greater than 50%; in assay [6], less than 50%.

As to `CC(C)(C)OC(=O)N[C@@H](COCc1ccccc1)C(=O)NCC(=O)N[C@@H](CCCN=C(N)N)C(=O)Nc1ccc([N+](=O)[O-])cc1` (Boc-Ser(Bn)-Gly-Arg-pNA), the inhibition in assay [4] was less than 50%; in assay [5] it was greater than 50%; in assay [6], less than 50%.

Regarding `NC(=O)c1ccccc1NC(=O)Nc1cc(NC(=O)Nc2ccccc2C(N)=O)c(Br)cc1Br`, the results for the inhibition in assay [4], in assay [5] and in assay [6] were greater than 50%, greater than 50% and less than 50%, respectively.
